How the values were obtained:
[1] = target: T1, Histamine H3 receptor (Homo sapiens, UniProt Q9Y5N1); assay: Antagonist activity at human recombinant histamine H3 receptor expressed in human SK-N-MC cells; type: functional, cell-based; conditions: read-out: pA2 (converted)
[2] = target: T1, Histamine H3 receptor; assay: Displacement of [125I]iodoproxyfan from human recombinant histamine H3 receptor expressed in human SK-N-MC cells; type: cell-based
How it was run: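 Cells stably expressing human H3 were grown to confluence, washed in PBS, pelleted and stored at −80 °C. Pellets were homogenized in 50 mM Tris–HCl, 5 mM EDTA, pH 7.5, spun at 1000g for 5 min, then at 25,000g for 25 min.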

[3] = target: T2, Histamine H3 receptor (Rattus norvegicus, UniProt Q9QYN8); assay: Displacement of [125I]iodoproxyfan from rat recombinant histamine H3 receptor expressed in human SK-N-MC cells; type: cell-based
[4] = target: T2, Histamine H3 receptor; assay: Antagonist activity rat recombinant histamine H3 receptor expressed in human SK-N-MC cells; type: functional, cell-based; conditions: read-out: pA2 (converted)
[5] = system: Rattus norvegicus; assay: Ex vivo histamine H3 receptor occupancy in rat striatum at 0.3 mg/kg, po; type: functional
How it was run: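 Rats were dosed orally, and striatal H3 receptor occupancy was measured ex vivo 60 min after dosing. Plasma and brain drug levels were taken at the same time. Values are mean ± SEM, n = 3.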

T2 sequence (Q9QYN8 whole entry): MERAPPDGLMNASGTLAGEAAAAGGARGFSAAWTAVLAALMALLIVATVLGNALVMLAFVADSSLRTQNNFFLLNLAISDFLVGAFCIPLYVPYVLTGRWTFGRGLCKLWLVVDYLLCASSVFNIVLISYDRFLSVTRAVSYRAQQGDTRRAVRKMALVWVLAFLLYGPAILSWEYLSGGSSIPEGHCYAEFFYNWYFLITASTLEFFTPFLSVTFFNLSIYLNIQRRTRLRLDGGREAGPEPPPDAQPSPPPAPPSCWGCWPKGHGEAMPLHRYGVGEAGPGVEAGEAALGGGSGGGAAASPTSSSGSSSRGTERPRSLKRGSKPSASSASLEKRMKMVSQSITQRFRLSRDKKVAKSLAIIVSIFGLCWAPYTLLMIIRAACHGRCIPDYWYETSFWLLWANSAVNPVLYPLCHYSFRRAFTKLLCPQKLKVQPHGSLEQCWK
T1 sequence (Q9Y5N1 whole entry): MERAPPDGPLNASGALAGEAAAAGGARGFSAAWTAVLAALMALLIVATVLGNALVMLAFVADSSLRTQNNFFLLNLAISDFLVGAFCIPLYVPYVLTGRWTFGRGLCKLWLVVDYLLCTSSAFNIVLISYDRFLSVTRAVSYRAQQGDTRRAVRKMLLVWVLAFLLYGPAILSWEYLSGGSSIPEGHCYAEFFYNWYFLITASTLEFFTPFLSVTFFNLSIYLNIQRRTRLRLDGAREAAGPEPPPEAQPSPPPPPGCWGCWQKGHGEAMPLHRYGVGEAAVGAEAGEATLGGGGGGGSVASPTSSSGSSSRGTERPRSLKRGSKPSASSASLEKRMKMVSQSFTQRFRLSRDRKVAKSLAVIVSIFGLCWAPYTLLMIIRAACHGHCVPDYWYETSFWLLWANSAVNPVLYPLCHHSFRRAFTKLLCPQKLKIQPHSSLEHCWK

Row | SMILES | Kb [1] | Ki [2] | Ki [3] | Kb [4] | Activity [5]
1 | c1cc(CN2CCOCC2)cc(OCC2CN(C3CCC3)CCO2)c1 (stereo not given) | 14.1 nM | 37 nM | 277 nM | 79.4 nM | –
2 | CC(C)N1CCOC(COc2cccc(CN3CCOCC3)c2)C1 (stereo not given) | 44.7 nM | 102 nM | 562 nM | 251 nM | –
3 | CCOc1ccccc1OCC1CN(C2CC2)CCO1 (stereo not given) | – | > 10000 nM | – | – | –
4 | CC(C)N1CCOC(COc2ccc(CN3CCOCC3)cc2)C1 (stereo not given) | – | 49 nM | 92 nM | – | –
5 | c1ccc(OCC2CNCCO2)cc1 (stereo not given) | – | > 10000 nM | – | – | –
6 | CCOc1ccccc1OCC1CN(C(C)C)CCO1 (stereo not given) | – | 9000 nM | – | – | –
7 | CCN1CCOC(COc2ccc(CN3CCOCC3)cc2)C1 (stereo not given) | – | 165 nM | – | – | –
8 | CC(C)N1CCOC(COc2ccccc2)C1 (stereo not given) | – | 4800 nM | – | – | –
9 | CN1CCOC(COc2ccc(CN3CCOCC3)cc2)C1 (stereo not given) | – | 2100 nM | – | – | –
10 | CCOc1ccccc1OCC1CN(C2CCCC2)CCO1 (stereo not given) | – | 5300 nM | – | – | –
11 | c1cc(CN2CCOCC2)cc(OCC2CN(C3CC3)CCO2)c1 (stereo not given) | – | 566 nM | – | – | –
12 | CCOc1ccccc1OCC1CN(C2CCC2)CCO1 (stereo not given) | – | 7100 nM | – | – | –
13 | c1cc(OCC2CN(C3CC3)CCO2)ccc1CN1CCOCC1 (stereo not given) | – | 106 nM | – | – | –

Now those with a lower Ki [2], led by results:

Row | Kb [1] | Ki [2] | Ki [3] | Kb [4] | SMILES | Activity [5]
14 | 0.955 nM | 3.6 nM | 20 nM | 4.79 nM | c1cc(OCC2CN(C3CCCC3)CCO2)ccc1CN1CCOCC1 (stereo not given) | –
15 | 0.331 nM | 2.2 nM | 9.8 nM | 1.58 nM | c1cc(OCC2CN(C3CCCC3)CCO2)ccc1CN1CCCC1 (stereo not given) | –
16 | 0.38 nM | 1.9 nM | 9.7 nM | 2.14 nM | c1cc(OC[C@@H]2CN(C3CCCC3)CCO2)ccc1CN1CCOCC1 | 80%
17 | 0.148 nM | 2.5 nM | 10 nM | 1.55 nM | c1cc(OCC2CN(C3CCCC3)CCO2)ccc1CN1CCCCC1 (stereo not given) | –
18 | 7.94 nM | 31 nM | 121 nM | 43.7 nM | c1cc(OC[C@H]2CN(C3CCCC3)CCO2)ccc1CN1CCOCC1 | –
19 | 3.09 nM | 18 nM | 75 nM | 19.1 nM | c1cc(OCC2CN(C3CCC3)CCO2)ccc1CN1CCOCC1 (stereo not given) | –

— ChEMBL document CHEMBL1143437, “2-Aryloxymethylmorpholine histamine H(3) antagonists” (Bioorg Med Chem Lett, 2008)
